{
  "source": "ChEMBL document CHEMBL1649111",
  "about": "“Restoration of susceptibility of intracellular methicillin-resistant Staphylococcus aureus to beta-lactams: comparison of strains, cells, and antibiotics” (Antimicrob Agents Chemother, 2008)",
  "key": {"[1]": {"test_system": "Staphylococcus aureus", "assay": "Antimicrobial activity against intracellular hospital acquired methicillin-resistant Staphylococcus aureus ATCC 33591 infected in human keratinocytes assessed as increase in bacterial count from original inoculum at low compound concentration after 24 hrs at pH 7.4", "assay_type": "functional", "procedure,_shortened": "(§1)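 Primary human skin keratinocytes or Calu-3 bronchial epithelial cells, given an inoculum of 5 × 10⁷ to 1 × 10⁸ bacteria/ml and 2 h for internalization. Post-phagocytosis load 1.5 × 10⁶ to 3.0 × 10⁶ CFU per mg cell protein. Cloxacillin dose range in mg/liter for 24 h, n = 3. Hill-derived Emin, Emax and EC50; static concentration interpolated.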"}, "[2]": {"test_system": "Staphylococcus aureus", "assay": "Antimicrobial activity against intracellular beta-lactamase negative methicillin-susceptible Staphylococcus aureus ATCC 25923 infected in human keratinocytes assessed as decrease in bacterial count from original inoculum at high compound concentration after 24 hrs at pH 7.4", "assay_type": "functional", "procedure,_shortened": "(§2)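 Primary human skin keratinocytes or Calu-3 bronchial epithelial cells infected with MSSA ATCC 25923 at 5 × 10⁷ to 1 × 10⁸ bacteria/ml, 2 h internalization. Postphagocytosis inoculum 1.5 × 10⁶ to 3.0 × 10⁶ CFU/mg protein. Cloxacillin concentration range for 24 h; CFU/mg protein change vs. inoculum (n = 3). Hill fit gives Emin/Emax; static concentration by graphical interpolation.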"}, "[3]": {"test_system": "Staphylococcus aureus", "assay": "Antimicrobial activity against intracellular hospital acquired methicillin-resistant Staphylococcus aureus ATCC 33591 infected in human Calu3 cells assessed as decrease in bacterial count from original inoculum at high compound concentration after 24 hrs at pH 7.4", "assay_type": "functional, Calu-3", "procedure,_shortened": "as §1"}, "[4]": {"test_system": "Staphylococcus aureus", "assay": "Antimicrobial activity against intracellular hospital acquired methicillin-resistant Staphylococcus aureus ATCC 33591 infected in human Calu3 cells assessed as decrease in bacterial growth after 24 hrs at pH 7.4", "assay_type": "functional, organism-based", "conditions": "ATCC 33591, Calu-3, 24 h", "procedure,_shortened": "as §1"}, "[5]": {"test_system": "Staphylococcus aureus", "assay": "Bacteriostatic activity against intracellular beta-lactamase negative methicillin-susceptible Staphylococcus aureus ATCC 25923 infected in human Calu3 cells assessed as decrease in bacterial growth after 24 hrs at pH 7.4", "assay_type": "functional, Calu-3", "procedure,_shortened": "as §2"}, "[6]": {"assay": "Chemical stability of the compound assessed as compound remaining after 24 hrs in PBS buffer by HPLC analysis at pH 7.4", "assay_type": "physicochemical", "conditions": "read-out: Activity", "procedure,_shortened": "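Drug at 50 mg/liter initial concentration incubated 24 h at 37°C in buffered medium at pH 7.4 or 5.5. Remaining drug measured by HPLC signal disappearance; mobile phase 25 mM phosphate buffer pH 6.7 with acetonitrile (75:25).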"}, "[7]": {"test_system": "Staphylococcus aureus", "assay": "Antimicrobial activity against beta-lactamase negative methicillin-susceptible Staphylococcus aureus ATCC 25923 by broth microdilution method at pH 7.4", "assay_type": "functional"}, "[8]": {"test_system": "Staphylococcus aureus", "assay": "Antimicrobial activity against hospital acquired methicillin-resistant Staphylococcus aureus N4120210 obtained from urinary tract infection patient by broth microdilution method at pH 7.4", "assay_type": "functional", "conditions": "N4120210, Urine", "procedure,_shortened": "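Minimal inhibitory concentration by broth microdilution at pH 7.4, read in mg/liter. The MRSA genotype was confirmed by mecA PCR, and the SCCmec subgroup was assigned by multiplex PCR.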"}, "[9]": {"test_system": "Staphylococcus aureus", "assay": "Antimicrobial activity against Panton-valentine leukocidin positive community acquired methicillin-resistant Staphylococcus aureus NRS192 obtained from patient with pneumonia and septic arthritis by broth microdilution method at pH 5.5", "assay_type": "functional"}, "[10]": {"test_system": "Staphylococcus aureus", "assay": "Antimicrobial activity against hospital acquired methicillin-resistant Staphylococcus aureus ATCC 33591 infected in human THP-1 cells assessed as increase in bacterial count from original inoculum at low compound concentration after 24 hrs at pH 5.5", "assay_type": "functional", "procedure,_shortened": "(§3)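 Bacteria phagocytosed by unactivated human THP-1 macrophages, then incubated 24 h with extracellular antibiotic at about 0.01× to 100× the pH 5.5 broth MIC. CFU per mg cell protein counted against the original inoculum, n = 3. A Hill-equation fit (slope factor 1) gave Emin and Emax, extrapolated to infinitely low and high concentration, and EC50. Static concentration was graphically interpolated.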"}, "[11]": {"test_system": "Staphylococcus aureus", "assay": "(§4) Antimicrobial activity against hospital acquired methicillin-resistant Staphylococcus aureus N4120210 obtained from urinary tract infection of patient infected in human THP-1 cells assessed as increase in bacterial count from original inoculum at low compound concentration after 24 hrs at pH 5.5", "assay_type": "functional, Urine", "procedure,_shortened": "as §3"}, "[12]": {"test_system": "Staphylococcus aureus", "assay": "as §4, with “methicillin-resistant and vancomycin-intermediate” for “methicillin-resistant”, “NRS18” for “N4120210”, “wound, skin and soft tissue” for “urinary tract”", "assay_type": "functional", "procedure,_shortened": "(§5)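 Human THP-1 macrophages infected with each S. aureus strain. Cloxacillin added extracellularly at about 0.01× to 100× the broth MIC measured at pH 5.5, with gentamicin 0.5 mg/liter to stop extracellular growth. Incubated 24 h. CFU counted per mg cell protein as change from the post-phagocytosis inoculum, n = 3. Emin, Emax and EC50 from a Hill fit; static concentration by graphical interpolation.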"}, "[13]": {"test_system": "Staphylococcus aureus", "assay": "as §4, with “methicillin-resistant and vancomycin-intermediate” for “methicillin-resistant”, “VRS2” for “N4120210”, “wound, skin and soft tissue” for “urinary tract”", "assay_type": "functional", "procedure,_shortened": "as §5"}, "[14]": {"test_system": "Staphylococcus aureus", "assay": "(§6) Antimicrobial activity against hospital acquired methicillin-resistant Staphylococcus aureus N4120032 obtained from wound infection opf patient infected in human THP-1 cells assessed as decrease in bacterial count from original inoculum at high compound concentration after 24 hrs at pH 5.5", "assay_type": "functional", "procedure,_shortened": "as §3"}, "[15]": {"test_system": "Staphylococcus aureus", "assay": "Antimicrobial activity against Panton-valentine leukocidin positive community acquired methicillin-resistant Staphylococcus aureus N4042228 infected in human THP-1 cells assessed as decrease in bacterial count from original inoculum at high compound concentration after 24 hrs at pH 5.5", "assay_type": "functional", "procedure,_shortened": "as §3"}, "[16]": {"test_system": "Staphylococcus aureus", "assay": "as §6, with “methicillin-resistant and vancomycin-intermediate” for “methicillin-resistant”, “NRS18” for “N4120032”, “wound, skin and soft tissue” for “wound”, “of” for “opf”", "assay_type": "functional", "procedure,_shortened": "as §3"}, "[17]": {"test_system": "Staphylococcus aureus", "assay": "as §6, with “methicillin-resistant and vancomycin-intermediate” for “methicillin-resistant”, “VRS2” for “N4120032”, “wound, skin and soft tissue” for “wound”, “of” for “opf”", "assay_type": "functional", "procedure,_shortened": "as §5"}, "[18]": {"test_system": "Staphylococcus aureus", "assay": "Antimicrobial activity against hospital acquired methicillin-resistant Staphylococcus aureus ATCC 33591 infected in human THP-1 cells assessed as decrease in bacterial growth after 24 hrs at pH 5.5", "assay_type": "functional, organism-based", "conditions": "ATCC 33591, THP-1, 24 h", "procedure,_shortened": "as §3"}, "[19]": {"test_system": "Staphylococcus aureus", "assay": "Antimicrobial activity against hospital acquired methicillin-resistant Staphylococcus aureus HMC546 infected in human THP-1 cells assessed as decrease in bacterial growth after 24 hrs at pH 5.5", "assay_type": "functional, organism-based", "conditions": "HMC546, THP-1, 24 h", "procedure,_shortened": "as §3"}, "[20]": {"test_system": "Staphylococcus aureus", "assay": "Antimicrobial activity against Panton-valentine leukocidin positive community acquired methicillin-resistant Staphylococcus aureus N4090440 obtained from wound infection of patient infected in human THP-1 cells assessed as decrease in bacterial growth after 24 hrs at pH 5.5", "assay_type": "functional, organism-based", "conditions": "N4090440, THP-1, 24 h", "procedure,_shortened": "as §3"}, "[21]": {"test_system": "Staphylococcus aureus", "assay": "Antimicrobial activity against animal acquired methicillin-resistant Staphylococcus aureus N7112046 infected in human THP-1 cells assessed as decrease in bacterial growth after 24 hrs at pH 5.5", "assay_type": "functional, organism-based", "conditions": "N7112046, THP-1, 24 h", "procedure,_shortened": "as §3"}, "[22]": {"test_system": "Staphylococcus aureus", "assay": "Bacteriostatic activity against Panton-valentine leukocidin positive community acquired methicillin-resistant Staphylococcus aureus N4090440 infected in human THP-1 cells assessed as decrease in bacterial growth after 24 hrs at pH 5.5", "assay_type": "functional", "procedure,_shortened": "as §5"}, "[23]": {"test_system": "Staphylococcus aureus", "assay": "Bacteriostatic activity against Panton-valentine leukocidin positive community acquired methicillin-resistant Staphylococcus aureus N4042228 infected in human THP-1 cells assessed as decrease in bacterial growth after 24 hrs at pH 5.5", "assay_type": "functional", "procedure,_shortened": "as §5"}, "[24]": {"test_system": "Staphylococcus aureus", "assay": "Bacteriostatic activity against hospital acquired methicillin-resistant and vancomycin-intermediate Staphylococcus aureus VRS2 infected in human THP-1 cells assessed as decrease in bacterial growth after 24 hrs at pH 5.5", "assay_type": "functional", "procedure,_shortened": "as §5"}},
  "data": [
    {"smiles": "Cc1onc(-c2ccccc2Cl)c1C(=O)N[C@@H]1C(=O)N2[C@@H]1SC(C)(C)[C@@H]2C(=O)O", "note": "[CLOXACILLIN]", "values": [
      {"measurement": "log10cfu", "setting": "[1]", "result": 2.06},
      {"measurement": "log10cfu", "setting": "[2]", "result": 0.95},
      {"measurement": "log10cfu", "setting": "[3]", "result": 0.93},
      {"measurement": "EC50", "setting": "[4]", "result": 0.39, "unit": "µg/mL"},
      {"measurement": "Activity", "setting": "[5]", "result": 1.6, "unit": "mg/L"},
      {"measurement": "remaining at 24 h", "setting": "[6]", "result": 97.8, "unit": "%"},
      {"measurement": "MIC", "setting": "[7]", "result": 0.125, "unit": "µg/mL"},
      {"measurement": "MIC", "setting": "[8]", "result": 2, "unit": "µg/mL"},
      {"measurement": "MIC", "setting": "[9]", "result": 0.06, "unit": "µg/mL"},
      {"measurement": "log10cfu", "setting": "[10]", "result": 2.27},
      {"measurement": "log10cfu", "setting": "[11]", "result": 2.6},
      {"measurement": "log10cfu", "setting": "[12]", "result": 2.07},
      {"measurement": "log10cfu", "setting": "[13]", "result": 1.69},
      {"measurement": "log10cfu", "setting": "[14]", "result": 0.74},
      {"measurement": "log10cfu", "setting": "[15]", "result": 0.63},
      {"measurement": "log10cfu", "setting": "[16]", "result": 0.57},
      {"measurement": "log10cfu", "setting": "[17]", "result": 0.78},
      {"measurement": "EC50", "setting": "[18]", "result": 4.25, "unit": "×MIC"},
      {"measurement": "EC50", "setting": "[19]", "result": 5.67, "unit": "×MIC"},
      {"measurement": "EC50", "setting": "[20]", "result": 3.14, "unit": "×MIC"},
      {"measurement": "EC50", "setting": "[21]", "result": 6.99, "unit": "×MIC"},
      {"measurement": "Activity", "setting": "[22]", "result": 17.4, "unit": "×MIC"},
      {"measurement": "Activity", "setting": "[23]", "result": 45.7, "unit": "×MIC"},
      {"measurement": "Activity", "setting": "[24]", "result": 8.12, "unit": "mg/L"}
    ]}
  ]
}
